Measurements as given in paper PMC5730275 (Chemical communications (Cambridge, England), 2017).
Numbering of substitutions follows the chain as printed.

Tests used:
[1] = Solubility in assay buffer; type: physicochemical; conditions: microscopic inspection of assay wells
[2] = system: isofunctional, but zinc-independent enzyme activities present in cytosolic and microsomal fractions of mouse brain or small intestine; assay: Isofunctional zinc-independent enzyme activities in mouse tissue fractions; type: biochemical; conditions: 300 μM
[3] = target: angiotensin-converting enzyme (ACE) (Homo sapiens, UniProt P12821); assay: Selectivity: zinc-dependent enzyme ACE; type: biochemical; conditions: 50 μM
[4] = target: T1, human N-acylethanolamine acid amidase (NAAA) (Homo sapiens, UniProt Q02083); assay: Selectivity: NAAA activity; type: biochemical; conditions: 300 μM
T1 sequence (Q02083 29-359): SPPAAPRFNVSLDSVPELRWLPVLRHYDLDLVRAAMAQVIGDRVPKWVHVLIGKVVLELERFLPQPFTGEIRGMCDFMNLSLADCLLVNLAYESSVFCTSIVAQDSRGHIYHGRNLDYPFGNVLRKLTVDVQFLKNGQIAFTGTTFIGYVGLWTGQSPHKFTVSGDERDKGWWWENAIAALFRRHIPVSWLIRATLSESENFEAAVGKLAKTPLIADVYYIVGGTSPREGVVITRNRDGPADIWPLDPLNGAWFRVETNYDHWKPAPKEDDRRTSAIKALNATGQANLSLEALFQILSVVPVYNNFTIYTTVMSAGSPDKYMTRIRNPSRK

[5] = target: T2, Q320S NAPE-PLD (Homo sapiens, UniProt Q6IQ20, Q320S); assay: Inhibition of Q320S NAPE-PLD mutant; type: biochemical
T2 sequence (Q6IQ20 1-393 Q320S): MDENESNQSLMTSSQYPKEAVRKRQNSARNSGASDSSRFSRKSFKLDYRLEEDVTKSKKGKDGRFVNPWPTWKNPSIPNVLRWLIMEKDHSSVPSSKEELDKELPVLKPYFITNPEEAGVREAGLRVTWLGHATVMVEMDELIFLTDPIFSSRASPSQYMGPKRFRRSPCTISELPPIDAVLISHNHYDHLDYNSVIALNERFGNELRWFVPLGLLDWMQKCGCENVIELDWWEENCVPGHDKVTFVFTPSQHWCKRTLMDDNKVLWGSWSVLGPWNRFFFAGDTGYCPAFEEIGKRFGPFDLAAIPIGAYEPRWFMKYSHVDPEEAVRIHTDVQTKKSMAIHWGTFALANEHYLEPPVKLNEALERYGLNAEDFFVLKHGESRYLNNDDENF

[6] = target: purified human recombinant NAPE-PLD (Homo sapiens, UniProt Q6IQ20); assay: Inhibition of purified human recombinant NAPE-PLD; type: biochemical
Method in brief: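 Purified recombinant human NAPE-PLD. Michaelis-Menten kinetics and activity time-course were run with vehicle (1% DMSO) or test compound at 50 or 100 μM. Reversibility was tested by rapid dilution after preincubating the enzyme with vehicle (1% DMSO) or test compound (100 μM).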

[7] = target: T3, Q320A NAPE-PLD mutant (Homo sapiens, UniProt Q6IQ20, Q320A); assay: Inhibition of Q320A NAPE-PLD mutant; type: biochemical
T3 sequence (Q6IQ20 1-393 Q320A): T2 sequence (Q6IQ20 1-393 Q320S) with S320A

[8] = target: T4, human fatty acid amide hydrolase (FAAH)-1 (Homo sapiens, UniProt O00519); assay: Selectivity: FAAH-1 activity; type: biochemical; conditions: 300 μM
T4 sequence (O00519 1-579): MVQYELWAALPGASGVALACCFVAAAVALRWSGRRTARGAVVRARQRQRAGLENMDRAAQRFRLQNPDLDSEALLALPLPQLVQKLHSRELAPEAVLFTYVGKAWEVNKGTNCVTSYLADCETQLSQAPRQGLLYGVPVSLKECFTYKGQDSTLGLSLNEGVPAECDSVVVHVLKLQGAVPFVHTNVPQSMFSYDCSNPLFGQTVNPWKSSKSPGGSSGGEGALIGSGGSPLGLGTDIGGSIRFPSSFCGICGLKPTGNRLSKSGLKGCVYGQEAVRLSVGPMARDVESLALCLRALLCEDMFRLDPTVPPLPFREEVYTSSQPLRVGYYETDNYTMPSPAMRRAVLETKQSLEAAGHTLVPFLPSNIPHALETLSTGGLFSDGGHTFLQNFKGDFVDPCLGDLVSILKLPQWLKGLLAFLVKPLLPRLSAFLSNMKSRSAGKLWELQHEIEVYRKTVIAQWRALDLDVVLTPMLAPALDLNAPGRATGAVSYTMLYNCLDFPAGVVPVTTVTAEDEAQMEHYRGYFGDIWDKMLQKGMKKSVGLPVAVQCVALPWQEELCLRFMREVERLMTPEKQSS

[9] = target: neutral endopeptidase (Homo sapiens, UniProt P08473); assay: Selectivity: zinc-dependent enzyme neutral endopeptidase; type: biochemical; conditions: 50 μM
[10] = target: T5, NAPE-PLD mutant Q158S/Y159S (Homo sapiens, UniProt Q6IQ20, Q158S/Y159S); assay: Inhibition of double NAPE-PLD mutant Q158S/Y159S; type: biochemical; conditions: mutant unable to bind bile acids
T5 sequence (Q6IQ20 1-393 Q158S/Y159S): T2 sequence (Q6IQ20 1-393 Q320S) with Q158S, Y159S, S320Q

[11] = target: carbonic anhydrase (CA) II (Homo sapiens, UniProt P00918); assay: Selectivity: zinc-dependent enzyme carbonic anhydrase II; type: biochemical; conditions: 50 μM
[12] = system: Human HEK-293 cells; assay: NAPE and FAE levels in intact HEK-293 cells by LC-MS; type: cell-based; conditions: 50 μM, 4 hours
Method in brief: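 Human HEK-293 cells, which express NAPE-PLD constitutively, incubated with test compound at 50 μM for 4 h. Lipid extracts then prepared, and NAPE and fatty acid ethanolamide levels measured by liquid chromatography-mass spectrometry.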

Sequence of purified human recombinant NAPE-PLD (Q6IQ20 whole entry): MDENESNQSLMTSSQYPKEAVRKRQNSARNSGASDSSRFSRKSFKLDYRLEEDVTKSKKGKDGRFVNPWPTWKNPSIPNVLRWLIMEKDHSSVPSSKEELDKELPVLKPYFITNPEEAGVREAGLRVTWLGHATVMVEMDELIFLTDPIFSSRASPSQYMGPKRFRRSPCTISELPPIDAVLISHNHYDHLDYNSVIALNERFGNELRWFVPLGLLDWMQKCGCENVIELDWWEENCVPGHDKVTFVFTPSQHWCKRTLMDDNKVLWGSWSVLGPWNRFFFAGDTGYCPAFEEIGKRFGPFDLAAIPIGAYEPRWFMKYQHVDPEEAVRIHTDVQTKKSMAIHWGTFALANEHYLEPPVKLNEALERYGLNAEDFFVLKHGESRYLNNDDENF
Sequence of neutral endopeptidase (P08473 whole entry, species assumed): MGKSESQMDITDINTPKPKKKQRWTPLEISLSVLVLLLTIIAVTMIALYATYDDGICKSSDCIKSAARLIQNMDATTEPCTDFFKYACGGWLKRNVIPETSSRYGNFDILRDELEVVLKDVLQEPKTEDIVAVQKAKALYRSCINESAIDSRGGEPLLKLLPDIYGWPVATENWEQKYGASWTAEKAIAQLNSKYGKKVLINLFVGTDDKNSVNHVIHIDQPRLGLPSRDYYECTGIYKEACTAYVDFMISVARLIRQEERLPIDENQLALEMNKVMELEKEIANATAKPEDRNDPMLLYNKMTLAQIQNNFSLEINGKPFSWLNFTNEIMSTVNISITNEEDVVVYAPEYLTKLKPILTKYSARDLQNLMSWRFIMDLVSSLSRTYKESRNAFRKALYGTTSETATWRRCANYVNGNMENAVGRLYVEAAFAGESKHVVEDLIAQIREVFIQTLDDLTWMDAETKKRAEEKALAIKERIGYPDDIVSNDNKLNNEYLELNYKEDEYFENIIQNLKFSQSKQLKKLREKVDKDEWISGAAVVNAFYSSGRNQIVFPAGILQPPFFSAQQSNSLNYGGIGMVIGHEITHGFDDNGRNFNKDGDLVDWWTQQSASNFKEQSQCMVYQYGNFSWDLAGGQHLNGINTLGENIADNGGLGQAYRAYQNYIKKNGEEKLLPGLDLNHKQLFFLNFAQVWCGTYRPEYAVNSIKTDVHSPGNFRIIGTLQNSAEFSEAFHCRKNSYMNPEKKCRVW
Sequence of angiotensin-converting enzyme (ACE) (P12821 30-1306, species assumed): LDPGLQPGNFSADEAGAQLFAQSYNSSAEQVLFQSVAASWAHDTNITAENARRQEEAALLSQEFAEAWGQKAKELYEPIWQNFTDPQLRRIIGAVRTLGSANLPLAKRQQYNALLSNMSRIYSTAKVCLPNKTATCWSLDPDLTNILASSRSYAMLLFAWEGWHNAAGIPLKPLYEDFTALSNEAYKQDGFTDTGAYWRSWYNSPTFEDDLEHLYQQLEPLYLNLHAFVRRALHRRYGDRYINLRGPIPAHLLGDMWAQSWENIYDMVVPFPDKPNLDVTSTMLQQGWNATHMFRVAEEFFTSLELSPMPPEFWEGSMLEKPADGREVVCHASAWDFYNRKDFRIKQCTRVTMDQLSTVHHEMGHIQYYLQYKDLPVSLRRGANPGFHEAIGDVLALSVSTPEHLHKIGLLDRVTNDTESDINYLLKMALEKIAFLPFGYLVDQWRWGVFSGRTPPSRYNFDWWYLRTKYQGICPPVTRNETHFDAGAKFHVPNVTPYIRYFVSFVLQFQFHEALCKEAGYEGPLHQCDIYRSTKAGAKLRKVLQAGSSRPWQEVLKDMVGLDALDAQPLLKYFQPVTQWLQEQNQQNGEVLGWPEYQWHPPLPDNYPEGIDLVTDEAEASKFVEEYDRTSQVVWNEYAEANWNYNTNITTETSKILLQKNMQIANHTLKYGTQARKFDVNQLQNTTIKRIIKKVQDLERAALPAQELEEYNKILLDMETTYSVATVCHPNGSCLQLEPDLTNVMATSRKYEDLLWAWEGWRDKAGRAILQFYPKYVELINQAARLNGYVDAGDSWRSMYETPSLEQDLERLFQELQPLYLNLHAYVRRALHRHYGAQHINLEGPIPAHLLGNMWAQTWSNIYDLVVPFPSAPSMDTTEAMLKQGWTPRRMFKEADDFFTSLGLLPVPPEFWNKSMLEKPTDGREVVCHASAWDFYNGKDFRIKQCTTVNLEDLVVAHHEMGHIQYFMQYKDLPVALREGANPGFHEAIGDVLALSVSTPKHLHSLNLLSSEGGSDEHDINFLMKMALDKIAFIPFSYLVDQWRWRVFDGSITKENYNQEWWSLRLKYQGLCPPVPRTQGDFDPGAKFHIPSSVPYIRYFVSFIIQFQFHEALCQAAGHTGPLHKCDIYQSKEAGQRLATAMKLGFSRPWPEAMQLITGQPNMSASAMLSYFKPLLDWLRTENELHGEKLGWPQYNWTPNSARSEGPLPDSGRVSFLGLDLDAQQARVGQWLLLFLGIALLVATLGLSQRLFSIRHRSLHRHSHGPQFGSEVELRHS

Structure (SMILES)	Solubility in assay / aqueous buffer [1]	Effect on isofunctional zinc-independent enzyme activities [2]	Inhibitory effect on angiotensin-converting enzyme (ACE) [3]	Effect on human NAAA activity [4]	IC50 [5]	Time-course of NAPE-PLD inhibition ([6]; 18 at 50 or 100 μM)	Mechanism of NAPE-PLD inhibition (kinetic analyses) ([6]; Michaelis-Menten kinetics, 18 at 50 or 100 μM)	Reversibility upon dilution of enzyme-inhibitor complex (rapid dilution assay) ([6]; preincubated with 100 μM)	IC50 [7]	Effect on human FAAH-1 activity [8]	Inhibitory effect on neutral endopeptidase [9]	Susceptibility of Q158S/Y159S mutant to inhibition [10]	Inhibitory effect on carbonic anhydrase (CA) II [11]	Endogenous oleoylethanolamide (OEA) levels in HEK-293 cells [12]	Endogenous palmitoylethanolamide (PEA) levels in HEK-293 cells [12]	NAPE levels in HEK-293 cells [12]	Inhibition of purified NAPE-PLD (concentration-response, Figure 3a) ([6]; identical conditions as 18)
O=c1[nH]c(=O)c2cc(S(=O)(=O)Nc3ccc(-c4ccncc4)cc3)ccc2[nH]1 [Compound 18, 2,4-dioxo-N-[4-(4-pyridyl)phenyl]-1H-quinazoline-6-sulfonamide]	adequate solubility	did not affect	no inhibitory effect	did not affect	36.7 ± 1.6 µM	rapid	uncompetitive	readily reversed	89.2 ± 2.3 µM	did not affect	no inhibitory effect	as susceptible to inhibition by 18 as wild-type NAPE-PLD	no inhibitory effect	remained unmodified	remained unmodified	substantial accumulation	
O=C(Cc1cccs1)N[C@@H]1C(=O)N2C(C(=O)O)=C(/C=C/c3ccc([N+](=O)[O-])cc3[N+](=O)[O-])CS[C@H]12 [nitrocefin, reference compound]																	inactive
